Laboratory results as given in ChEMBL document CHEMBL1141202, “Novel CCR1 antagonists with oral activity in the mouse collagen induced arthritis” (Bioorg Med Chem Lett, 2005).
One block for each molecule: values may come before it.

What was measured:
[1] = Oral bioavailability in rat; assay type: ADME, organism-based; settings: in vivo
Rattus norvegicus = organism: Rattus norvegicus; assay: Maximum concentration in rat; assay type: ADME, organism-based; settings: in vivo
[2] = Half life in rat; assay type: ADME, organism-based; settings: in vivo
[3] = AUC in rat; assay type: ADME, organism-based; settings: plasma
[4] = molecular target: T1, C-C chemokine receptor type 1 (Homo sapiens, UniProt P32246); assay: Antagonistic activity at human CCR1 in CHO-K1 cells; assay type: functional, cell-based
T1 sequence (P32246 whole entry): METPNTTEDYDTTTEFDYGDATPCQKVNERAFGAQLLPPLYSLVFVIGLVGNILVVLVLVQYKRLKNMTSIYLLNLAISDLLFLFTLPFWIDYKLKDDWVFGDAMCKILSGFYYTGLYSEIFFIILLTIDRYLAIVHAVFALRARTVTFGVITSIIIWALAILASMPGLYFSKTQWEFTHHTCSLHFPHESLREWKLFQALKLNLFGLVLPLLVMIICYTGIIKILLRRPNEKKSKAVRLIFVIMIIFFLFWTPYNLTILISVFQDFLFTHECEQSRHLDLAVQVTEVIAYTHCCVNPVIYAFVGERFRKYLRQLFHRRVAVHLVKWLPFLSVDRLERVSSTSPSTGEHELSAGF
Outline: (§1)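 CHO-K1 cells stably transfected with human, mouse or rat CCR1; membranes used in a scintillation proximity assay with radiolabelled MIP-1α as ligand.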

[5] = molecular target: C-C chemokine receptor type 5 (Mus musculus, UniProt P51682); assay: Inhibition of mouse CCR5
[6] = molecular target: C-C chemokine receptor type 6 (Homo sapiens, UniProt P51684); assay: Inhibition of human CCR6
[7] = molecular target: 5-hydroxytryptamine receptor 1A (Homo sapiens, UniProt P08908); assay: Inhibition of human 5HT1A receptor
Sequence of 5-hydroxytryptamine receptor 1A (P08908 whole entry): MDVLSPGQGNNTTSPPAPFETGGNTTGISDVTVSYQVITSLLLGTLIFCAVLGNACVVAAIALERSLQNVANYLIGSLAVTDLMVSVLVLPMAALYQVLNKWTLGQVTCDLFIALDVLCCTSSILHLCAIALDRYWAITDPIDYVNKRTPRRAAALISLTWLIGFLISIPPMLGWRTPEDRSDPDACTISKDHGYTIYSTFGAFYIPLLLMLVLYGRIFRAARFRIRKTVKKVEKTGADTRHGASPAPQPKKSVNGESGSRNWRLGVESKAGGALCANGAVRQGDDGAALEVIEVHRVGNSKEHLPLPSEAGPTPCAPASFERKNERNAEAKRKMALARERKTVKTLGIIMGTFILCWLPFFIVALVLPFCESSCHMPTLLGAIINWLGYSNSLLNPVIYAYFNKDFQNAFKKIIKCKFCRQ

[8] = molecular target: 5-hydroxytryptamine receptor 1B (Homo sapiens, UniProt P28222); assay: Inhibition of human 5HT1B receptor
[9] = molecular target: 5-hydroxytryptamine receptor 2A (Homo sapiens, UniProt P28223); assay: Inhibition of human 5HT2A receptor
[10] = molecular target: C-C chemokine receptor type 2 (Homo sapiens, UniProt P41597); assay: Inhibition of human CCR2b
Sequence of C-C chemokine receptor type 2 (P41597 whole entry): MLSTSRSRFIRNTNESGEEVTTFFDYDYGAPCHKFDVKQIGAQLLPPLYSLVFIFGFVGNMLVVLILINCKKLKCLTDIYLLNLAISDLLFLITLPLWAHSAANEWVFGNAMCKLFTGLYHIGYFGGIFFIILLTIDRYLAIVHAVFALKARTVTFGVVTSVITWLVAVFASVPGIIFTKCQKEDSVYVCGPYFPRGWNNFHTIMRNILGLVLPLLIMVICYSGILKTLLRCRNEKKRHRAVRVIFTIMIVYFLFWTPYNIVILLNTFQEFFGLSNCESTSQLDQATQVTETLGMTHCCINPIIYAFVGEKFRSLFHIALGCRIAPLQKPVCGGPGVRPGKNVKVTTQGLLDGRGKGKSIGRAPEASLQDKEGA

[11] = molecular target: C-C chemokine receptor type 3 (Homo sapiens, UniProt P51677); assay: Inhibition of human CCR3
Sequence of C-C chemokine receptor type 3 (P51677 whole entry): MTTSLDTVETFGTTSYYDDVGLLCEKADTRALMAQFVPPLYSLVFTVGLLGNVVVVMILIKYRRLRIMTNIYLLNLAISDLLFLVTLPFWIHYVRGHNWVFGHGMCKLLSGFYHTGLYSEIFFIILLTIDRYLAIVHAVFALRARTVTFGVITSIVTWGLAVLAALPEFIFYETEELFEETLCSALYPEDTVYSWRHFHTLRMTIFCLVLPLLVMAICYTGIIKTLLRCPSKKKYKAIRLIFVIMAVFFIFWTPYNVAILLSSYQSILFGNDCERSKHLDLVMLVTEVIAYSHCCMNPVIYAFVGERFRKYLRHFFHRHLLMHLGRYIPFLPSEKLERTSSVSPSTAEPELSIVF

[12] = molecular target: 5-hydroxytryptamine receptor 2B (Homo sapiens, UniProt P41595); assay: Inhibition of human 5HT2B receptor
Sequence of 5-hydroxytryptamine receptor 2B (P41595 whole entry): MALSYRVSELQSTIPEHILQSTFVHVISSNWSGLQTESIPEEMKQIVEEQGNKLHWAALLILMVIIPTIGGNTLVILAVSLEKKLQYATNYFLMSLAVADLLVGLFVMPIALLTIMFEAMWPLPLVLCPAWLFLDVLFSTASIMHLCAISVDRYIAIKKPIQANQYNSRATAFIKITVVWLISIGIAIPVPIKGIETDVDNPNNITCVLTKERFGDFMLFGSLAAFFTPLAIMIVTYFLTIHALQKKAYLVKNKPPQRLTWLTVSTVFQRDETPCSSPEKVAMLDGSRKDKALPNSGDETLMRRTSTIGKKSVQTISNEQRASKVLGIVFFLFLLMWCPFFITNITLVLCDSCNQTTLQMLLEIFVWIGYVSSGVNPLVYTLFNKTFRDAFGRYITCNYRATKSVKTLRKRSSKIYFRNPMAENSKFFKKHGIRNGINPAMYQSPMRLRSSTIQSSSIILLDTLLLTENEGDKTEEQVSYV

[13] = molecular target: 5-hydroxytryptamine receptor 2C (Homo sapiens, UniProt P28335); assay: Inhibition of human 5HT2C receptor
[14] = molecular target: Serotonin 3 (5-HT3) receptor; assay: Inhibition of human 5HT3 receptor; assay type: protein-complex assay
[15] = molecular target: 5-hydroxytryptamine receptor 6 (Homo sapiens, UniProt P50406); assay: Inhibition of human 5HT6 receptor
Sequence of 5-hydroxytryptamine receptor 6 (P50406 whole entry): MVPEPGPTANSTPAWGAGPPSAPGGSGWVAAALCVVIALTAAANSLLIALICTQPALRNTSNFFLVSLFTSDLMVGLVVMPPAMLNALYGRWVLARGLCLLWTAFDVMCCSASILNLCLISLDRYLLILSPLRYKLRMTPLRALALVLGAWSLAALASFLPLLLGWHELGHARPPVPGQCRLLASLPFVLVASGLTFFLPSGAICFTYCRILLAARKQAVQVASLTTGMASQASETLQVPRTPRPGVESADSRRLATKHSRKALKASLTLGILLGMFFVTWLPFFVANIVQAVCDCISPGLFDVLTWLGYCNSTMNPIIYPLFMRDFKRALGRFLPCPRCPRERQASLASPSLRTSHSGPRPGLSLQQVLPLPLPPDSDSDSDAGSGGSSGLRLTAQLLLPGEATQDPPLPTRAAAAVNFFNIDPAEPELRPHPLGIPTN

[16] = molecular target: 5-hydroxytryptamine receptor 7 (Homo sapiens, UniProt P34969); assay: Inhibition of human 5HT7 receptor
[17] = molecular target: Muscarinic acetylcholine receptor M1 (Homo sapiens, UniProt P11229); assay: Inhibition of human muscarinic receptor M1
[18] = molecular target: Muscarinic acetylcholine receptor M2 (Homo sapiens, UniProt P08172); assay: Inhibition of human muscarinic receptor M2
Sequence of Muscarinic acetylcholine receptor M2 (P08172 whole entry): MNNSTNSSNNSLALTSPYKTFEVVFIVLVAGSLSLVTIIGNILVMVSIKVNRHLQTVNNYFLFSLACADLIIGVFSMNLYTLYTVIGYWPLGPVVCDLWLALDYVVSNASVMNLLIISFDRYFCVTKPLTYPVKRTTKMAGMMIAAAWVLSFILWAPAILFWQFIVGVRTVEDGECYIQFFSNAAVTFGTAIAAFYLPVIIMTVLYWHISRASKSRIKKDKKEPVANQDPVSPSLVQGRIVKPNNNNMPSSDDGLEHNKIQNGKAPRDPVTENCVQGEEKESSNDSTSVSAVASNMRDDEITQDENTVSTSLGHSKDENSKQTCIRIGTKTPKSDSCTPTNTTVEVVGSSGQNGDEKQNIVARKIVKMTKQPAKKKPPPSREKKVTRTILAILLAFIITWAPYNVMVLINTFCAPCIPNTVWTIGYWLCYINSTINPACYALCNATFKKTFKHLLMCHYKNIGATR

[19] = molecular target: Muscarinic acetylcholine receptor M3 (Homo sapiens, UniProt P20309); assay: Inhibition of human muscarinic receptor M3
[20] = molecular target: Muscarinic acetylcholine receptor M4 (Homo sapiens, UniProt P08173); assay: Inhibition of human muscarinic receptor M4
[21] = molecular target: Muscarinic acetylcholine receptor M5 (Homo sapiens, UniProt P08912); assay: Inhibition of human muscarinic receptor M5
Sequence of Muscarinic acetylcholine receptor M5 (P08912 whole entry): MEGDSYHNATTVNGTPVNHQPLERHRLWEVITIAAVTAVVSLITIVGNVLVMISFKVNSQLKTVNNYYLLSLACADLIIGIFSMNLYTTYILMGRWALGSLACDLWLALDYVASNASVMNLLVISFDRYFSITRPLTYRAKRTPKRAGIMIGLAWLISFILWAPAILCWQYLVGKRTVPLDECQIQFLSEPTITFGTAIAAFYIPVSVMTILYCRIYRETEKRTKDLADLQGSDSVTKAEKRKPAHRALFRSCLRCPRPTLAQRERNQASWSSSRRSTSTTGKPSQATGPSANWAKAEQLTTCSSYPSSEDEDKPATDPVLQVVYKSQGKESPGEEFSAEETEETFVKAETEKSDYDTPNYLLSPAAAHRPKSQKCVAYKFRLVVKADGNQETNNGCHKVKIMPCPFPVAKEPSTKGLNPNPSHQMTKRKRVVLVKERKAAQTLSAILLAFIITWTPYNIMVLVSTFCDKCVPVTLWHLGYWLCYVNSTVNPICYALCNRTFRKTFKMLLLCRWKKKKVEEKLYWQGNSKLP

D(1A) dopamine receptor = D(1A) dopamine receptor (Homo sapiens, UniProt P21728); assay: Inhibition of human dopamine receptor D1
D(2) dopamine receptor = D(2) dopamine receptor (Homo sapiens, UniProt P14416); assay: Inhibition of human dopamine receptor D2
Sequence of D(2) dopamine receptor (P14416 whole entry): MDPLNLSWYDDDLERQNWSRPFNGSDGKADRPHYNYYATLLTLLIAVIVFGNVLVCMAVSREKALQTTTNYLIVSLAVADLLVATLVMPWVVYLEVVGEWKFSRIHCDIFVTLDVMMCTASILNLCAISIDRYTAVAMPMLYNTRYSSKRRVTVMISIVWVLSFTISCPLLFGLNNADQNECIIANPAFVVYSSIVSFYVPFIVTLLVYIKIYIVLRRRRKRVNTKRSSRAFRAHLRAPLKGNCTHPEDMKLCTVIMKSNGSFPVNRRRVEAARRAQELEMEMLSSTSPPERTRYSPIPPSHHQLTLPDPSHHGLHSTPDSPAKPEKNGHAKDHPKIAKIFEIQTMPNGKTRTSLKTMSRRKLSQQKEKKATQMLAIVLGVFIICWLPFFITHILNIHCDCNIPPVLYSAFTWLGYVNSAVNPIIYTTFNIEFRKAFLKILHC

D(3) dopamine receptor = D(3) dopamine receptor (Homo sapiens, UniProt P35462); assay: Inhibition of human dopamine receptor D3
Sequence of D(3) dopamine receptor (P35462 whole entry): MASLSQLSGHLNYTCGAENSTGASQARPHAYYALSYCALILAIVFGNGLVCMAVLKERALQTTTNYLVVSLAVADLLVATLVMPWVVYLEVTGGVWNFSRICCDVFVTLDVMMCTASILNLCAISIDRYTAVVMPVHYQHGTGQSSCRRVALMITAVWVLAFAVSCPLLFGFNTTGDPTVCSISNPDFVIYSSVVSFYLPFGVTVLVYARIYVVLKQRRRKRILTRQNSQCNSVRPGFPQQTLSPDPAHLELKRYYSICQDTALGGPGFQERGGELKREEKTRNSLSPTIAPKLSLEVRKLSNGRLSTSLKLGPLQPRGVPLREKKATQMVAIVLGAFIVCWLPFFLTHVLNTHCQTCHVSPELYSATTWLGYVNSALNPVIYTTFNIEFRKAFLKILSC

D(4) dopamine receptor = D(4) dopamine receptor (Homo sapiens, UniProt P21917); assay: Inhibition of human dopamine receptor D4.4
[22] = molecular target: Adrenergic receptor alpha-1 (Homo sapiens, UniProt P35348+P25100+P35368); assay: Inhibition of human adrenergic alpha-1 receptor; assay type: protein assay
[23] = molecular target: Alpha-2A adrenergic receptor (Homo sapiens, UniProt P08913); assay: Inhibition of human adrenergic alpha-2A receptor
[24] = molecular target: Alpha-2B adrenergic receptor (Homo sapiens, UniProt P18089); assay: Inhibition of human adrenergic alpha-2B receptor
[25] = molecular target: Alpha-2C adrenergic receptor (Homo sapiens, UniProt P18825); assay: Inhibition of human adrenergic alpha-2C receptor
[26] = molecular target: Beta-1 adrenergic receptor (Homo sapiens, UniProt P08588); assay: Inhibition of human adrenergic beta-1 receptor
Sequence of Beta-1 adrenergic receptor (P08588 whole entry): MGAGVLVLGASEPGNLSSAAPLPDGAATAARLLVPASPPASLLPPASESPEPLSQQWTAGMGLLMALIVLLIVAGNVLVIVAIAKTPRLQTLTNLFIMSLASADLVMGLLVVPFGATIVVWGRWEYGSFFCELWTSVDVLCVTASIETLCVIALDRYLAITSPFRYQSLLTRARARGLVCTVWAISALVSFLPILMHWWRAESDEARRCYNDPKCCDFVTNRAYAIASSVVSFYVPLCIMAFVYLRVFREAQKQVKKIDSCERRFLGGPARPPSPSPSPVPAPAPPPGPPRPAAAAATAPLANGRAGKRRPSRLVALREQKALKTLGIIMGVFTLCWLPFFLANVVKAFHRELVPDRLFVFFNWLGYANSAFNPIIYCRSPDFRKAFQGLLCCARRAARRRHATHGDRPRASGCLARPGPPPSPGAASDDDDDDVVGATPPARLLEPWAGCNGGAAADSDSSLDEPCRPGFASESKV

[27] = molecular target: Beta-2 adrenergic receptor (Homo sapiens, UniProt P07550); assay: Inhibition of human adrenergic beta-2 receptor
Mu-type opioid receptor = Mu-type opioid receptor (Homo sapiens, UniProt P35372); assay: Inhibition of human mu opioid receptor
[28] = molecular target: Kappa-type opioid receptor (Homo sapiens, UniProt P41145); assay: Inhibition of human kappa opioid receptor
Sequence of Kappa-type opioid receptor (P41145 whole entry): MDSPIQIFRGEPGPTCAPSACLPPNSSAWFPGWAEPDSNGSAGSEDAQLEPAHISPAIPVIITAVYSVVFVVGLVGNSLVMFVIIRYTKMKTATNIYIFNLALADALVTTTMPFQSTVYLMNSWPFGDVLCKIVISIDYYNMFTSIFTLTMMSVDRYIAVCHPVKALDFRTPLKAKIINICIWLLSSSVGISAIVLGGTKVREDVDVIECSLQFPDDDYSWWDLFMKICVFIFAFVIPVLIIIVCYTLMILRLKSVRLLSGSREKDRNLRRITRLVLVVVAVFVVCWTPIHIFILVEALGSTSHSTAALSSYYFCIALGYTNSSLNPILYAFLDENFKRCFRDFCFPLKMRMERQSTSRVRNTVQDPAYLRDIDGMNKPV

[29] = molecular target: Delta-type opioid receptor (Homo sapiens, UniProt P41143); assay: Inhibition of human delta opioid receptor
[30] = molecular target: T2, C-C chemokine receptor type 1 (Mus musculus, UniProt P51675); assay: Antagonistic activity at mouse CCR1 in CHO-K1 cells; assay type: functional, cell-based; outline: as §1
T2 sequence (P51675 whole entry): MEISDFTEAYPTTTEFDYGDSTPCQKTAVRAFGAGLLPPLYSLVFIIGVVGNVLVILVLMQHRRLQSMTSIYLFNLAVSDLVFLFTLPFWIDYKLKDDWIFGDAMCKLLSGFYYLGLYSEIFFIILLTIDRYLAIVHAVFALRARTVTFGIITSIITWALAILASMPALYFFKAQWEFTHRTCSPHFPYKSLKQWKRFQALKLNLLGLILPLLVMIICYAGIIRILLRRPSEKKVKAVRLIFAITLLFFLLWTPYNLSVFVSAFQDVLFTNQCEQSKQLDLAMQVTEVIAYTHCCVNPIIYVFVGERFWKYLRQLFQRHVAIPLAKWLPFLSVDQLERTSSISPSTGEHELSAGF

[31] = molecular target: T1, C-C chemokine receptor type 1; assay: Antagonistic activity at human CCR1 by inhibition of MIP-1alpha induced calcium mobilization in THP1 cells; assay type: functional, cell-based, THP-1
Outline: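 THP-1 cells with native CCR1 expression; preincubated with antagonist 30 min at RT, then stimulated with 3 nM MIP-1α; calcium response read as fluo-4 fluorescence.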

- bioavailability [1]: 90%
- Cmax (Rattus norvegicus): 934 nM
- half-life [2]: 11 h
- AUC [3]: 487 ng·h/mL
Structure (SMILES): C[C@@H]1CN(Cc2ccc(F)cc2)CCN1C(=O)/C=C/c1ccc(Cl)cc1NC(N)=O

- IC50 [4]: 1700 nM
Structure (SMILES): CC(=O)Nc1cc(Cl)ccc1/C=C/C(=O)N1C[C@H]2C[C@@H]1CN2Cc1ccc(F)cc1

- bioavailability [1]: 95%
- Cmax (Rattus norvegicus): 850 nM
- half-life [2]: 16.5 h
- AUC [3]: 784 ng·h/mL
- IC50 [5]: > 10000 nM
- IC50 [6]: > 100000 nM
- IC50 [7]: > 1000 nM
- IC50 [8]: > 1000 nM
- IC50 [9]: > 1000 nM
- IC50 [10]: > 10000 nM
- IC50 [11]: > 10000 nM
- IC50 [12]: > 1000 nM
- IC50 [13]: > 1000 nM
- IC50 [14]: > 1000 nM
- IC50 [15]: > 1000 nM
- IC50 [16]: > 1000 nM
- IC50 [17]: > 1000 nM
- IC50 [18]: > 1000 nM
- IC50 [19]: > 1000 nM
- IC50 [20]: > 1000 nM
- IC50 [21]: > 1000 nM
- IC50 (D(1A) dopamine receptor): > 1000 nM
- IC50 (D(2) dopamine receptor): > 1000 nM
- IC50 (D(3) dopamine receptor): > 1000 nM
- IC50 (D(4) dopamine receptor): > 1000 nM
- IC50 [22]: > 1000 nM
- IC50 [23]: > 1000 nM
- IC50 [24]: > 1000 nM
- IC50 [25]: > 1000 nM
- IC50 [26]: > 1000 nM
- IC50 [27]: > 1000 nM
- IC50 (Mu-type opioid receptor): > 1000 nM
- IC50 [28]: > 1000 nM
- IC50 [29]: > 1000 nM
Structure (SMILES): CC(=O)Nc1cc(Cl)ccc1/C=C/C(=O)N1CCN(Cc2ccc(F)cc2)C[C@H]1C

- IC50 [4]: 30 nM
- IC50 [30]: 1000 nM
- IC50 [31]: 20 nM
Structure (SMILES): CC(=O)Nc1cc2ncccc2cc1/C=C/C(=O)N1CCN(Cc2ccc(F)cc2)C[C@H]1C

Structure (SMILES): CN(C)CC(=O)Nc1cc(Cl)ccc1/C=C/C(=O)N1C2CCC1CN(Cc1ccc(F)cc1)C2
- IC50 [4]: 30 nM
- IC50 [30]: 40 nM
- IC50 [31]: 9 nM
- bioavailability [1]: 77%
- Cmax (Rattus norvegicus): 407 nM
- half-life [2]: 2.92 h
- AUC [3]: 1070 ng·h/mL

- bioavailability [1]: 100%
- Cmax (Rattus norvegicus): 396 nM
- half-life [2]: 4.1 h
- AUC [3]: 750 ng·h/mL
Structure (SMILES): COc1cc(/C=C/C(=O)N2CCN(Cc3ccc(F)cc3)C[C@H]2C)c(NC(C)=O)cc1Cl

- IC50 [4]: 150 nM
- IC50 [30]: 50 nM
Structure (SMILES): CC(=O)Nc1cc2ncccc2cc1/C=C/C(=O)N1C2CCC1CN(Cc1ccc(F)cc1)C2

- IC50 [4]: 1600 nM
Structure (SMILES): CC(=O)Nc1cc(Cl)ccc1/C=C/C(=O)N1CCCN(Cc2ccc(F)cc2)C[C@H]1C

- IC50 [4]: 80 nM
- IC50 [30]: 500 nM
- IC50 [31]: 13 nM
Structure (SMILES): CC(=O)Nc1cc2ccccc2cc1/C=C/C(=O)N1CCN(Cc2ccc(F)cc2)C[C@H]1C

- IC50 [4]: 300 nM
Structure (SMILES): CC(=O)Nc1cc(Cl)ccc1/C=C/C(=O)N1CC2CCC(C1)N2Cc1ccc(F)cc1

- IC50 [4]: 7 nM
- IC50 [30]: 4 nM
- bioavailability [1]: 83%
- Cmax (Rattus norvegicus): 80 nM
- half-life [2]: 5.1 h
- AUC [3]: 158 ng·h/mL
Structure (SMILES): COc1cc(/C=C/C(=O)N2C3CCC2CN(Cc2ccc(F)cc2)C3)c(NC(C)=O)cc1Cl

- IC50 [4]: 200 nM
Structure (SMILES): CC(=O)Nc1cc(Cl)ccc1/C=C/C(=O)N1C2CCC1CN(Cc1ccc(F)cc1)C2

- IC50 [4]: 800 nM
Structure (SMILES): COc1cc2c(cc1Cl)NC(=O)NC2CC(=O)N1CCN(Cc2ccc(F)cc2)C[C@H]1C (stereo partly drawn)

- IC50 [4]: 360 nM
Structure (SMILES): CC(=O)Nc1cc(Cl)ccc1CCC(=O)N1CCN(Cc2ccc(F)cc2)C[C@H]1C

Structure (SMILES): C[C@@H]1CN(Cc2ccc(F)cc2)CCN1C(=O)COc1ccc(Cl)cc1NC(N)=O.Cl [BX 471]
- bioavailability [1]: 100%
- Cmax (Rattus norvegicus): 400 nM
- half-life [2]: 1.9 h
- AUC [3]: 139 ng·h/mL
